Publication PMC5768938 (World Journal of Gastroenterology, 2018)
Marks after values point to notes of the source that are not given here.

What was measured:
TGR5 = conditions: read-out: TGR5 EC50; in vitro; cited from earlier work
FXR = conditions: read-out: FXR EC50; in vitro; cited from earlier work
[1] = LC/MS/MS determination of compound levels in liver and ileum, 14 d dosing; type: in vivo; conditions: 1-30 mg/kg PO, chow-fed C57Bl6 mice
Outline: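 Chow-fed C57Bl6 mice were dosed PO QD with test compounds at 1-30 mg/kg for 14 d. Weighed liver and ileum were bead-homogenised in 7 volumes of 80/20 ACN/HBSS and centrifuged. Supernatant was dried under nitrogen and reconstituted in 60/40 methanol/10 mmol/L ammonium acetate with 25 nmol/L d5-GCA internal standard, then filtered. Analysis used UHPLC-high-resolution MS in negative ESI with a C18 column at 45 °C and matrix-matched quadratic (1/x) calibration.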

ob/ob-NASH mice = assay: Liver histology; type: in vivo; conditions: 16 wk; for Collagen 1a1 (fibrosis) % fractional area, Before treatment / Galectin-3 (inflammation) % fractional area, Before treatment / Lipid (steatosis) % fractional area, Before treatment: baseline biopsy; for Collagen 1a1 (fibrosis) % fractional area, Before treatment / Galectin-3 (inflammation) % fractional area, Before treatment / Lipid (steatosis) % fractional area, Before treatment / Collagen 1a1 (fibrosis) % fractional area, After treatment / Galectin-3 (inflammation) % fractional area, After treatment / Lipid (steatosis) % fractional area, After treatment: mean ± SE
Outline: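 Biopsy-confirmed ob/ob-NASH mice (AMLN diet; n = 11-12/group, stratified by Col1a1 fibrosis) were dosed orally with vehicle or test compound for 16 wk. Baseline biopsies and terminal left lateral lobe samples were fixed overnight in 4% PFA, paraffin-sectioned at 3 μm, and stained with HE, anti-Col1a1 and anti-galectin-3. Scoring was blinded. Immunoreactive area was expressed as % of parenchymal area after subtracting fat area from adjacent HE sections. Responders had ≥1-point change (χ2 test).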

FXR target genes = assay: Hepatic and ileal FXR target gene expression by RNA sequencing, 14 d dosing; type: in vivo; conditions: 1-30 mg/kg PO, 2 wk, lean C57Bl6 mice, RNAseq
Outline: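 Lean chow-fed C57Bl6 mice received FXR-agonist test compounds at 1, 3, 10 or 30 mg/kg PO QD for 14 d. Liver and ileum transcriptomes were profiled by RNA sequencing using stranded mRNA libraries on a NextSeq 500. Prototypic FXR target genes were analysed by two-way ANOVA with Bonferroni post-hoc test against untreated (dose 0) animals.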

[2] = 10 mg/kg, subjects achieving > 1 points improvement in score from baseline

CC[C@H]1[C@@H](O)C2[C@@H]3CC[C@H]([C@H](C)CCOS(=O)(=O)O)[C@@]3(C)CC[C@@H]2[C@@]2(C)CC[C@@H](O)C[C@@H]12 (some centres unmarked) [INT-767]
EC50 (TGR5): […]
EC50 (FXR): […]

CC[C@H]1[C@@H](O)[C@@H]2[C@H](CC[C@]3(C)[C@@H]([C@H](C)CCC(=O)O)CC[C@@H]23)[C@@]2(C)CC[C@@H](O)C[C@@H]12 [OCA, obeticholic acid]
ileal drug concentration compared to the liver [1]: approximately two-fold
Fibrosis stage: No improvement (number of mice) (ob/ob-NASH mice; 10 mg/kg): 10
Fibrosis stage: With improvement (number of mice) (ob/ob-NASH mice; 10 mg/kg): 2
NAS: No improvement (number of mice) (ob/ob-NASH mice; 10 mg/kg): 8
NAS: With improvement (number of mice) (ob/ob-NASH mice; 10 mg/kg): 4
Collagen 1a1 (fibrosis) % fractional area, Before treatment (ob/ob-NASH mice; 10 mg/kg): 0.9 ± 0.1 % fractional area
Galectin-3 (inflammation) % fractional area, Before treatment (ob/ob-NASH mice; 10 mg/kg): 5.5 ± 0.3 % fractional area
Lipid (steatosis) % fractional area, Before treatment (ob/ob-NASH mice; 10 mg/kg): 33.4 ± 0.8 % fractional area
Collagen 1a1 (fibrosis) % fractional area, After treatment (ob/ob-NASH mice; 10 mg/kg): 9.0 ± 0.6 ^a % fractional area
Galectin-3 (inflammation) % fractional area, After treatment (ob/ob-NASH mice; 10 mg/kg): 5.0 ± 0.2 ^a % fractional area
Lipid (steatosis) % fractional area, After treatment (ob/ob-NASH mice; 10 mg/kg): 31.8 ± 0.4 % fractional area
Fibrosis stage: % improving (ob/ob-NASH mice; [2]): 17%
NAS: % improving (ob/ob-NASH mice; [2]): 33%
Fibrosis stage: No improvement (number of mice) (ob/ob-NASH mice; 30 mg/kg): 7
Fibrosis stage: With improvement (number of mice) (ob/ob-NASH mice; 30 mg/kg): 4
NAS: No improvement (number of mice) (ob/ob-NASH mice; 30 mg/kg): 0
NAS: With improvement (number of mice) (ob/ob-NASH mice; 30 mg/kg): 11
Collagen 1a1 (fibrosis) % fractional area, Before treatment (ob/ob-NASH mice; 30 mg/kg): 1.2 ± 0.2 % fractional area
Galectin-3 (inflammation) % fractional area, Before treatment (ob/ob-NASH mice; 30 mg/kg): 5.5 ± 0.4 % fractional area
Lipid (steatosis) % fractional area, Before treatment (ob/ob-NASH mice; 30 mg/kg): 32.2 ± 1.1 % fractional area
Collagen 1a1 (fibrosis) % fractional area, After treatment (ob/ob-NASH mice; 30 mg/kg): 8.0 ± 0.7 ^a % fractional area
Galectin-3 (inflammation) % fractional area, After treatment (ob/ob-NASH mice; 30 mg/kg): 4.0 ± 0.4 ^a % fractional area
Lipid (steatosis) % fractional area, After treatment (ob/ob-NASH mice; 30 mg/kg): 22.7 ± 1.0 ^a % fractional area
NAS: % improving (ob/ob-NASH mice; 30 mg/kg, subjects achieving > 1 points improvement in score from baseline): 100% ^a
hepatic FXR target gene expression (BSEP, OST, CYP8b1, SHP) (FXR target genes): regulated hepatic FXR genes
ileal FXR target gene expression (SHP, FGF-15) (FXR target genes): more pronounced effects
